19 molecules from ChEMBL document CHEMBL4325856, “Synthesis of cinnamic amide derivatives and their anti-melanogenic effect in α-MSH-stimulated B16F10 melanoma cells” (Eur J Med Chem, 2019) can be followed below.

Data set [1] addresses T1, Tyrosinase (Agaricus bisporus) (UniProt O42713).
T1 sequence (whole entry): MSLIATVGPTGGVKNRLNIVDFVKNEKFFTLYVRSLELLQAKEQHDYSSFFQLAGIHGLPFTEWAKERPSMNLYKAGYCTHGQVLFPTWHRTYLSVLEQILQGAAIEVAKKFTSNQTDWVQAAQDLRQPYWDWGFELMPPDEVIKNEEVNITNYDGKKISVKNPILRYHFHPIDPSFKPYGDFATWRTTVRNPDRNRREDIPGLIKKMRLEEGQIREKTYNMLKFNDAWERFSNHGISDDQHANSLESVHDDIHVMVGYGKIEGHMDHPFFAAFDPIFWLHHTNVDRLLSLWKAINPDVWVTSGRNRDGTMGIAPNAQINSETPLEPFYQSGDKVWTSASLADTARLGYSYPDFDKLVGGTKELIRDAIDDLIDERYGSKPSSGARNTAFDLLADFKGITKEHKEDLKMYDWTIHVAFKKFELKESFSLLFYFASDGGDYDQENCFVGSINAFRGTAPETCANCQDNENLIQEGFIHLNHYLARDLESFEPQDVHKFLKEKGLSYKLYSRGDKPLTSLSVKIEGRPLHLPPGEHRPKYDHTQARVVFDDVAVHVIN
The following applies: at 25 µM.

In data set [2] the target is T1, Tyrosinase (Agaricus bisporus). The experiment in a line: Competitive inhibition of mushroom tyrosinase at 10 to 40 nM using varying levels of L-tyrosine as substrate by Lineweaver-Burk plot analysis. Summed up: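 Mushroom tyrosinase (200 units) with inhibitor at 10, 20 and 40 nM and L-tyrosine 0.03125 to 16 mM, in 50 mM potassium phosphate pH 6.5. Initial dopachrome formation rate taken as ΔOD475/min. Km and Vmax from Lineweaver–Burk plots (1/V vs 1/[S]); Ki from modified Michaelis–Menten equation. Triplicate.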

Data set [3] has as its system B16-F10. Description: Cytotoxicity against mouse B16F10 cells assessed as reduction in cell viability at 5 to 25 uM after 24 hrs by WST8 assay. It counts as cell-based. As to conditions: b16-f10, 24 h. Summed up: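 Murine B16F10 cells in DMEM with 10% FBS and penicillin/streptomycin at 37 °C, 5% CO2, in 96-well plates. Pre-cultured cells exposed to 0, 5, 10 or 25 µM for 24 h. WST-8 reagent then added for 30 min to 2 h, absorbance read at 450 nm, viability given as % of control. Triplicate; means ± SEM.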

In the next data set the target is T2, Tyrosinase (Agaricus bisporus, UniProt O42713).
T2 sequence (O42713 whole entry): T1 sequence (whole entry)
Description: Inhibition of mushroom tyrosinase using L-tyrosine as substrate incubated for 30 mins by spectrophotometric method. Summed up:
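Mushroom tyrosinase with test sample (final 25 µM) in substrate mix of 14.7 mM potassium phosphate buffer and 293 µM L-tyrosine (1:1, v/v), incubated 30 min at 37 °C. Dopachrome absorbance read at 450 nm; % inhibition calculated against untreated control. Kojic acid 25 µM and arbutin 400 µM as positive controls. Triplicate; means ± SEM.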

In data set [4] the target is T3, Tyrosinase (Mus musculus) (UniProt P11344).
T3 sequence (whole entry): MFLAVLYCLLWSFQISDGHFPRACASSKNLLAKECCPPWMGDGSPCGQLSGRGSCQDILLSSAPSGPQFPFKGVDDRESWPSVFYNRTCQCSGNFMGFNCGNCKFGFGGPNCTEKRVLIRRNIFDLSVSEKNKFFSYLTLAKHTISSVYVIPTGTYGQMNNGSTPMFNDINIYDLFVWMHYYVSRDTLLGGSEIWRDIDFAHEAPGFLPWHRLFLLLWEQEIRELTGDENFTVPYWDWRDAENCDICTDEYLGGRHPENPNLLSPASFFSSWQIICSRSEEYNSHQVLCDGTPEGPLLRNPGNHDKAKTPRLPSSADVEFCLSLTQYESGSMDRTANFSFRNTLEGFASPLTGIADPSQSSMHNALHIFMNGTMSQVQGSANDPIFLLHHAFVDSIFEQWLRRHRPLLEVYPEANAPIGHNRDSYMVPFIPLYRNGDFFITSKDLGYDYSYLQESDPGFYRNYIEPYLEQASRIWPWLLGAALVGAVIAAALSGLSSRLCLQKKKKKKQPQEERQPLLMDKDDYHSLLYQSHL
The experiment in a line: Inhibition of tyrosinase in alpha-MSH-stimulated mouse B16F10 cells assessed as reduction in dopachrome production using L-DOPA as substrate measured after 24 hrs by spectrophotometric method. Summed up: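 B16F10 cells activated with 1 µM α-MSH, then given 0, 5, 10 or 25 µM test agent or 25 µM kojic acid for 24 h. Cells washed with PBS and lysed in 50 mM PBS pH 6.8 with 0.1 mM PMSF and 1% Triton X-100. Lysate frozen at -80 °C for 30 min, spun 12,000 rpm 30 min at 4 °C. Supernatant (80 µL) mixed with 20 µL 10 mM L-dopa, 37 °C for 30 min, OD read at 500 nm. Triplicate.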

In data set [5] the test system is B16-F10. Description: Antimelanogenic activity in alpha-MSH-stimulated mouse B16F10 cells assessed as reduction in melanin content at 25 uM treated at 24 hrs post alpha-MSH stimulation and measured after 24 hrs relative to control. It counts as functional. Details: scale not given: the % may be the effect or the level left. The method in brief:
(§1)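 Cells grown in 24-well plates for 24 h, then stimulated with 1 µM α-MSH and treated with 0, 5, 10 or 25 µM test agent (kojic acid 25 µM as reference) for 24 h. Washed with PBS, melanin dissolved in 200 µL 1N NaOH, absorbance read at 405 nm. Triplicate; means ± SEM, one-way ANOVA with Tukey's test.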

Data set [6] deals with B16-F10. The experiment in a line: Antimelanogenic activity in alpha-MSH-stimulated mouse B16F10 cells assessed as reduction in melanin content treated at 24 hrs post alpha-MSH stimulation and measured after 24 hrs. It counts as functional, cell-based. The method in brief: as §1
Data set [7] has as its target T1, Tyrosinase (Agaricus bisporus). The experiment in a line: Potency index, ratio of compound effect to kojic acid effect for inhibition of mushroom tyrosinase at 25 uM using L-tyrosine as substrate.

Activity calls are given as the source filed them. The calls are words filed in the database; no cut-off is given here.

In the case of `COc1ccc(/C=C/C(=O)Nc2ccccc2)cc1O`, the inhibition in data set [1] was 29.7%.

`O=C(/C=C/c1ccc(O)c(O)c1)NCc1ccccc1` returned an inhibition in data set [1] of 10%.

Consider `COc1cc(/C=C/C(=O)Nc2ccccc2)ccc1O`, for which the inhibition in data set [1] was determined as 59%.

`COc1ccc(/C=C/C(=O)NCc2ccccc2)cc1O`: in data set [1], the inhibition was 31.5%.

Take `O=C(/C=C/c1ccc(O)cc1)NCc1ccccc1`: the inhibition entry in data set [1] is “inactive”.

With `COc1cc(C2CC(=O)Nc3ccccc32)ccc1O` (configuration not stated), the inhibition entry in data set [1] is “inactive”.

In the case of `CCN(CC)C(=O)/C=C/c1ccc(O)c(O)c1`, the inhibition result in data set [1] is “inactive”.

The molecule `COc1ccc(C2CC(=O)Nc3ccccc32)cc1O` (configuration not stated) yielded an inhibition in data set [1] of 25.9%.

Consider `O=C(/C=C/c1ccc(O)c(O)c1)Nc1ccccc1`, for which, in data set [1], the inhibition entry is “inactive”.

Regarding `CCN(CC)C(=O)/C=C/c1ccc(OC)c(O)c1`, in data set [1], the inhibition stood at 20.7%.

Consider `O=C(/C=C/c1ccc(O)cc1O)Nc1ccccc1`, for which the inhibition entry in data set [2] was “Active”. In addition, the values for the Activity result in the data set on B16-F10 [3], with B16-F10 [5] and in the data set on B16-F10 [6] were “Non-Toxic”, 63.97% and “Dose-dependent effect”, respectively. At Tyrosinase, this molecule registered an IC50 of 25.6 nM. The inhibition result in data set [4] is “Dose-dependent effect”. In addition, in data set [7], the Ratio stood at 3.

On to `CCN(CC)C(=O)/C=C/c1ccc(O)cc1O`, for which the inhibition result in data set [2] was “Active”. The Activity entry in the data set on B16-F10 [3] is “Non-Toxic”; in the data set with B16-F10 [5] it was 78.07%; in the data set with B16-F10 [6], “Dose-dependent effect”. The same molecule gave an IC50 against Tyrosinase of 11.2 nM. Besides, the inhibition entry in data set [4] was “Dose-dependent effect”; in data set [1], 96.2%. In addition, in data set [7], the Ratio stood at 3.

With `O=C1CC(c2ccc(O)c(O)c2)c2ccccc2N1` (configuration not stated), in data set [1], the inhibition result was “inactive”.

As to `O=C(/C=C/c1ccc(O)cc1O)NCc1ccccc1`, the values for the Activity entry in the data set with B16-F10 [3], in the data set on B16-F10 [5] and in the data set on B16-F10 [6] were “Non-Toxic”, 65.84% and “Dose-dependent effect”, respectively. In addition, the inhibition result in data set [4] was “Dose-dependent effect”; in data set [1], 85.4%. In addition, the Ratio in data set [7] was 3.

For `COc1cc(/C=C/C(=O)NCc2ccccc2)ccc1O`, the Activity entry in the data set with B16-F10 [3] is “Non-Toxic”; in the data set with B16-F10 [5] it was 80.43%; in the data set on B16-F10 [6], “Dose-dependent effect”. For the same molecule, the results for the inhibition entry in data set [4] and in data set [1] were “Dose-dependent effect” and 82.9%, respectively. Moreover, the Ratio in data set [7] stood at 3.

Take `O=c1cc(CO)occ1O` [KOJIC ACID]: in the data set on B16-F10 [5], the Activity was determined as 44.26%.

As to `CCN(CC)C(=O)/C=C/c1ccc(O)cc1`, in data set [1], the inhibition result is “inactive”.

In the case of `O=C1CC(c2ccc(O)cc2)c2ccccc2N1` (configuration not stated), the inhibition result in data set [1] was “inactive”.

In data set [1], `CCN(CC)C(=O)/C=C/c1ccc(O)c(OC)c1` yielded an inhibition of 61.9%.

In general, inhibition refers to the drop in the measured response relative to a control, in per cent. Broadly, the IC50 is the concentration needed to halve the response being measured.
